The record followed here is ChEMBL document CHEMBL3861960, “Leoligin, the Major Lignan from Edelweiss (Leontopodium nivale subsp. alpinum), Promotes Cholesterol Efflux from THP-1 Macrophages” (J Nat Prod, 2016).

Assay [1] is described as follows: Upregulation of ABCA1 mRNA expression in human THP1 cells at 10 uM after 24 hrs by qPCR method relative to control. It counts as functional, cell-based. The note with it: THP-1. An outline of the steps: (§1)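 THP-1 macrophages treated for 24 h with 10 μM compound, 10 μM pioglitazone or DMSO. Total RNA extracted and converted to cDNA; ABCA1 or ABCG1 measured by SYBR Green qPCR and expressed relative to 18S. Mean ± SD of four independent experiments; one-way ANOVA with Bonferroni test against DMSO.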

Assay [2] in a line: Upregulation of ABCG1 mRNA expression in human THP1 cells at 10 uM after 24 hrs by qPCR method relative to control. It counts as functional, cell-based. The note with it: THP-1. A digest of the protocol:
as §1
In general terms: In qPCR the cycle at which signal appears reflects the starting amount.

Calls of active or inactive are those of the source. No cut-off for these calls is given here.

In the case of `CCc1ccc(CCOc2ccc(CC3SC(=O)NC3=O)cc2)nc1` (configuration not stated), the outcome in assay [1] and in assay [2] was Active.
